Screening data (PubChem BioAssay)
NTR1 agonist = agonists of human NTR1, primary screen, imaging, U2OS cells, beta-arrestin-GFP, high content; Neurotensin receptor type 1 (Homo sapiens), P30989; NTR1-U2OS beta-arrestin-GFP spot imaging, agonist mode; activation, % at 20 µM; 0.17% of 330,000 active;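 active = activation at or above 40% of the spot to cytoplasm intensity ratio, with at least 20 cells analyzed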;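 also: 0% = DMSO without peptide and 100% = 100 nM NTR1 peptide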
PLCg1 inh = PLC-gamma1 enzyme inhibitors, primary screen, biochemical, fluorescence, purified enzyme; 1-phosphatidylinositol 4,5-bisphosphate phosphodiesterase gamma-1 (Homo sapiens), P19174; fluorogenic substrate; 0.84% of 370,000 active; inhibition, % at 12.2 µM; in the data active = inhibition above about 9.5%
Target sequence (P19174 whole entry, looked up): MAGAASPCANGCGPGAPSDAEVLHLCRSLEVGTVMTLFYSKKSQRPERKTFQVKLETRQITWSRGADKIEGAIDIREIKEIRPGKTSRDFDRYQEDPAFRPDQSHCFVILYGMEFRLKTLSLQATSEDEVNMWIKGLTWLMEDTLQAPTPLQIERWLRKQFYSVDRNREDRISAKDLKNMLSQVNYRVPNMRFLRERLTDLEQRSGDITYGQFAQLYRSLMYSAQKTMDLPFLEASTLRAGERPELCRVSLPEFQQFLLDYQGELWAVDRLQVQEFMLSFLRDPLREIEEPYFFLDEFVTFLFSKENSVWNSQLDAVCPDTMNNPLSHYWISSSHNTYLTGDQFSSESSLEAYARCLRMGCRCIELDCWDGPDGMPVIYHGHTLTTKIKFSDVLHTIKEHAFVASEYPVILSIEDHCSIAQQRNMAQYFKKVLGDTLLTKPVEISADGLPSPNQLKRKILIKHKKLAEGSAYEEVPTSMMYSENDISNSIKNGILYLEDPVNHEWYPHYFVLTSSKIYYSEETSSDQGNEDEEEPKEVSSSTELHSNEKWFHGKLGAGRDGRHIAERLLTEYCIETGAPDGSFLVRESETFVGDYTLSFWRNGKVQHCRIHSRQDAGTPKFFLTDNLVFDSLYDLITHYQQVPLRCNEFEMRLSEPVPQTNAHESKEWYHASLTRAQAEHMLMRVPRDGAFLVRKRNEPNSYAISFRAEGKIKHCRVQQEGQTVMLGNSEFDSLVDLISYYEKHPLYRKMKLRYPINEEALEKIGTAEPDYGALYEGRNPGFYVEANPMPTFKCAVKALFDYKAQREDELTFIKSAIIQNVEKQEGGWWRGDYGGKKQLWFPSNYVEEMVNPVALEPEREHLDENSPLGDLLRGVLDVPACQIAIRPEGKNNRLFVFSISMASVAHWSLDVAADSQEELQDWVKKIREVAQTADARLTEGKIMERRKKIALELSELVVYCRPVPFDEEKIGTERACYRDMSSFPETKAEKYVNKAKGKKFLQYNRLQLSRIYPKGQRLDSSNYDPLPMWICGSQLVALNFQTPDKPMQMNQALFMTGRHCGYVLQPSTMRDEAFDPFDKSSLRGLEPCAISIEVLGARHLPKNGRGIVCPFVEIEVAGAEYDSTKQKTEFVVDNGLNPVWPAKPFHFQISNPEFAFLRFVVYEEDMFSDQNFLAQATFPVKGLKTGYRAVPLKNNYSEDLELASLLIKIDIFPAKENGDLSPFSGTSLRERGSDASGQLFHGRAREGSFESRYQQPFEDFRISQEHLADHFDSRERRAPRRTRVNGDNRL
Arr AP2 block = inhibitors of beta-arrestin/AP2 binding, primary screen, biochemical, GPCR trafficking, flow cytometry; FITC-arrestin peptide / GST-AP2 beads; AP2 beta2 appendage carries R879A mutation; 0.31% of 340,000 active; beta-arrestin 1 C-terminal peptide binding to AP2 beta2-adaptin appendage (human); inhibition, % at 10 µM;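 active = inhibition above a set limit, near 3 SD of compounds lacking own fluorescence, cut at about 54% in these data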;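 also: plate controls were DMSO wells for no effect and 5 µM unlabelled arrestin peptide for full effect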
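test system = AP2 appendage R879A on GSH beads | buffer or medium = PBS plus Tween 20 (0.05%) and BSA (0.1%) | incubation = 12 min plus 1 h, RT | detection = bead flow cytometry, FITC channel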
PLC-beta3 inh = human PLC-beta3 inhibitors, primary screen, biochemical, fluorescence | 1-phosphatidylinositol 4,5-bisphosphate phosphodiesterase beta-3 (Homo sapiens), Q01970 | Purified PLC-beta3, fluorogenic substrate | inhibition, % at 12.2 µM | 0.18% of 370,000 active | AID 720704, 2013; in the data active = inhibition above about 11%;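 also: 0% = median of compound wells on plate and 100% = full blocker control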
NTR1 ag confirm = NTR1 agonists, single-dose retest, confirmation, imaging, U2OS cells, beta-arrestin-GFP, single concentration | shares compounds with NTR1 agonist | NTR1-U2OS beta-arrestin-GFP translocation imaging | activation, % at 20 µM | 38% of 480 active | AID 504550, 2011;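 active = mean activation at 20 µM of at least 40%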;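 also: 0% = DMSO without peptide and 100% = 100 nM NTR1 peptide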
The depositor's hits bear a star; i = inactive; · = no result shown. The list is not random: actives were taken first. Their share in the collection is about 1.3%.

SMILES	NTR1 agonist	PLCg1 inh	Arr AP2 block	PLC-beta3 inh	NTR1 ag confirm
O=C(Nc1ccc(-c2noc(-c3cccs3)n2)cc1)c1cccnc1	47*	-2	2	-2	9
CN(Cc1ccccc1)C(=O)c1[nH]cnc1C(=O)N[C@@H](Cc1ccccc1)C(=O)OCc1ccccc1	42*	·	8	·	2
Cc1cc(N/N=C/c2ccccc2O)nc(-c2ccccc2O)n1	63*	-43	-7	-43	2
O=C(Cn1ccc2ccccc2c1=O)Nc1ccc2c(c1)OCO2	3	-1	4	0	·
Cc1ccc(Sc2c([N+](=O)[O-])c(=O)n(C)c3ccccc23)cc1	67*	0	37	-4	73*
Cc1ccc(CN2CCCCC(NC(=O)Nc3ccccc3-c3ccccc3)C2=O)cc1 (stereo not drawn)	·	9	·	6	·
CCN(C(=O)c1ccc2c(Cl)c3c(nc2c1)CCC3)c1ccc(C)c(C)c1	45*	3	-1	-3	4
CC12c3ccccc3C(c3ccccc31)C1C(=O)N(c3ccncc3)C(=O)C12 (stereo not drawn)	3	0	13	-4	·
COc1cccc(CCNC(=O)CCc2nc(-c3ccccc3F)no2)c1	·	-2	·	0	·
O=C(/C(=C/c1ccc(Cl)cc1)c1nc2ccccc2[nH]1)c1cccs1	54*	·	30	·	62*
O=C(CSc1nc2ccccc2nc1N1CCCC1)N1CCN(c2cccc(C(F)(F)F)c2)CC1	·	-9	·	-17	·
O=C(O)C1=CC[C@@H](c2ccc(Cl)cc2)N(S(=O)(=O)c2ccc(Cl)cc2)[C@H]1c1cccc(Cl)c1	56*	-4	9	-6	9
N#Cc1ccc(Nc2nc(-c3ccc(O)cc3O)cs2)cc1C(F)(F)F	41*	·	2	·	70*
COC(=O)c1ccc2c(c1)C(C)(C)C(/C=C/c1ccc(O)cc1)=[N+]2C	46*	-394	1	i	51*
O=[N+]([O-])c1cc(C(F)(F)F)ccc1NCCNC(=S)Nc1ccc(Cl)cc1	41*	1	0	1	17
COc1ccc(CN(CCN2CCOCC2)C(=O)c2cccc(F)c2)cc1OC	·	-1	·	0	·
COC(=O)[C@]12C[C@H](CC(=O)NCC34CC5CC(CC(C5)C3)C4)C(=O)N(CCc3ccc(OC)c(OC)c3)C1=C[C@H](COCc1ccccc1)O[C@@H]2C	·	-2	·	-1	·
CCCCCc1cc(=O)oc2c(C(CCN3CCCCC3)c3ccc(OC)cc3)c(OC)cc(OC)c12 (stereo not drawn)	48*	-268	2	-436	61*
CC(Oc1ccccc1Cl)C(=O)N1CCCN(C)CC1 (stereo not drawn)	0	0	2	-6	·
COC(=O)C(=Cc1ccc(OCc2ccc([N+](=O)[O-])cc2)c(OC)c1)C(=O)OC	45*	3	-2	5	75*
Cc1ccc([C@@H]2CC=C(C(=O)O)[C@H](c3ccc(Cl)cc3)N2S(=O)(=O)c2ccc(C)cc2)cc1	21	-4	-4	-5	·
CCc1ccc(S(=O)(=O)/N=C2\C=C(Nc3ccc(O)cc3)C(=O)c3ccccc32)cc1	45*	·	28	·	21
CC(C)(C)OC(=O)NCCCCCNC(=O)c1[nH]cnc1C(=O)N[C@@H](Cc1ccccc1)C(=O)OCc1ccccc1	53*	2	-12	2	23
CCCCCc1cc(=O)oc2c(C(CCN3CCCC3)c3ccc(N(C)C)cc3)c(OC)cc(OC)c12 (stereo not drawn)	53*	-20	7	-24	38
COCCCNC(=O)c1cccc(S(=O)(=O)N2CC3(C)CC2CC(C)(C)C3)c1 (stereo not drawn)	1	-2	13	1	·
SMILES	NTR1 agonist	PLCg1 inh	Arr AP2 block	PLC-beta3 inh	NTR1 ag confirm
Cc1cc(/C=C2/C(=N)N3C(c4ccccc4)=CSC3=NC2=O)c(C)n1-c1ccc(Cl)cc1	·	1	-4	-1	·
COc1ccc(S(=O)(=O)Nc2ccccc2C(=O)Nc2nc(-c3ccc(F)cc3)cs2)cc1OC	45*	-173	5	-212	7
Oc1ccc(/C=N/Nc2nc(N3CCCCCC3)nc(N3CCCCCC3)n2)c(O)c1	44*	-11	-7	-22	39
COC(=O)C12C=C3CC(C4CC4)=C3C(=O)N1Cc1[nH]c3ccccc3c1C2 (stereo not drawn)	·	-60	·	-83	·
CC(C)(C)OC(=O)[C@H](Cc1ccccc1)NC(=O)c1nc[nH]c1C(=O)NC1CCN(C(=O)OC(C)(C)C)CC1	45*	2	-8	5	28
COc1cccc(C(C[N+](=O)[O-])c2c(C)[nH]n(-c3ccccc3)c2=O)c1 (stereo not drawn)	51*	3	1	-4	4
Cc1onc(C(=O)N2CCN(C(c3ccc(Cl)cc3)c3ccc(Cl)cc3)CC2)c1[N+](=O)[O-]	·	2	·	1	·
COc1cccc(-c2cc(CNC(=O)[C@H]3O[C@@H](n4cnc(C(N)=O)n4)[C@H](O)[C@@H]3O)no2)c1	·	6	·	2	·
COc1ccc(/C=N/NC(=S)Nc2ccccc2)cc1COc1ccc(Br)cc1	10	-5	3	-17	·
O=C(c1ccc(Br)cc1)C(CN1CCOCC1)c1ccccc1 (stereo not drawn)	60*	1	9	-4	71*
COc1ccc(-c2ccc(OC)c([C@H]3[C@H]4C=CC[C@@H](C)[C@@H]4C(=O)N3Cc3ccccc3)c2)cc1	0	5	27	1	·
NS(=O)(=O)c1ccc(N2N=C(c3ccc(Br)cc3)CC2c2ccc(F)cc2)cc1 (stereo not drawn)	42*	i	-9	i	42*
Oc1ccc(/C=N/Nc2nc(-c3ccc(Cl)cc3)cc(C(F)(F)F)n2)cc1	61*	3	28	3	15
COCCCNC(=O)C[C@H]1C[C@@]2(C(=O)OC)C(=C[C@H](COCc3ccccc3)O[C@@H]2C)N(Cc2ccco2)C1=O	·	-1	·	0	·
O=C(O)C[C@H]1c2cc(F)ccc2S(=O)(=O)N1C1CCCCC1	0	4	-2	1	·
CCOc1ccc(C(C(=O)NCC2CCCO2)N(C(=O)c2snc(C(N)=O)c2N)c2ccc(F)cc2)cc1 (stereo not drawn)	44*	-37	40	-56	4
COc1ccc(S[C@]2(C(=O)N3CCN(c4ncccn4)CC3)CC(=O)N(c3ccsc3)[C@@H]2c2ccc(OC)cc2)cc1	·	0	·	-4	·
O=C(NC1CCCCN(Cc2cccc(F)c2)C1=O)c1ccc(F)cc1 (stereo not drawn)	·	-1	·	0	·
COC(=O)c1cc(-c2cc3ccccc3s2)c(=O)n2c1CCC2	·	-37	·	-50	·
Cc1cc(O)cc(=O)n1-c1cc(F)c(F)c(F)c1	·	1	·	-2	·
